This note sets out measurements from ChEMBL document CHEMBL4602724, “Validating the 1,2-Difluoro Motif As a Hybrid Bioisostere of CF3 and Et Using Matrix Metalloproteinases As Structural Probes” (J Med Chem, 2020).

Assay [1] deals with Matrix metalloproteinase-9 (Homo sapiens, UniProt P14780). Nature of the assay: Inhibition of human active MMP9 using (7-methoxycoumarin-4-yl)acetyl-Pro-Leu-Gly-Leu-(3-(2,4-dinitrophenyl)-L-2,3-diamino-propionyl)Ala-Arg-NH2 as substrate preincubated for 30 mins followed by substrate addition and measured for 10 mins by fluorescence assay. Summed up: (§1)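 Human active enzyme at 2 nM was preincubated with compound (10 pM–1 mM) for 30 min at 37 °C in 50 mM Tris·HCl pH 7.5 with 0.2 M NaCl, 5 mM CaCl2, […] ZnSO4 and 0.05% Brij 35. Substrate was then added and fluorescence (ex 330/em 390 nm) followed at 37 °C. Initial 10-min linear rates were plotted against inhibitor concentration. IC50 is the mean of three experiments.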

The target in a further assay is Neutrophil collagenase (Homo sapiens, UniProt P22894). Nature of the assay: Inhibition of human active MMP8 using (7-methoxycoumarin-4-yl)acetyl-Pro-Leu-Gly-Leu-(3-(2,4-dinitrophenyl)-L-2,3-diamino-propionyl)Ala-Arg-NH2 as substrate preincubated for 30 mins followed by substrate addition and measured for 10 mins by fluorescence assay. A digest of the protocol:
as §1

A further assay deals with Collagenase 3 (Homo sapiens, UniProt P45452). The experiment in a line: Inhibition of human active MMP13 using (7-methoxycoumarin-4-yl)acetyl-Pro-Leu-Gly-Leu-(3-(2,4-dinitrophenyl)-L-2,3-diamino-propionyl)Ala-Arg-NH2 as substrate preincubated for 30 mins followed by substrate addition and measured for 10 mins by fluorescence assay. Summed up:
as §1

Assay [2] has as its target 72 kDa type IV collagenase (Homo sapiens, UniProt P08253). The experiment in a line: Inhibition of human active MMP2 using (7-methoxycoumarin-4-yl)acetyl-Pro-Leu-Gly-Leu-(3-(2,4-dinitrophenyl)-L-2,3-diamino-propionyl)Ala-Arg-NH2 as substrate preincubated for 30 mins followed by substrate addition and measured for 10 mins by fluorescence assay. Summed up: as §1

The structures appear in SMILES notation.

Sequence of 72 kDa type IV collagenase (P08253 whole entry): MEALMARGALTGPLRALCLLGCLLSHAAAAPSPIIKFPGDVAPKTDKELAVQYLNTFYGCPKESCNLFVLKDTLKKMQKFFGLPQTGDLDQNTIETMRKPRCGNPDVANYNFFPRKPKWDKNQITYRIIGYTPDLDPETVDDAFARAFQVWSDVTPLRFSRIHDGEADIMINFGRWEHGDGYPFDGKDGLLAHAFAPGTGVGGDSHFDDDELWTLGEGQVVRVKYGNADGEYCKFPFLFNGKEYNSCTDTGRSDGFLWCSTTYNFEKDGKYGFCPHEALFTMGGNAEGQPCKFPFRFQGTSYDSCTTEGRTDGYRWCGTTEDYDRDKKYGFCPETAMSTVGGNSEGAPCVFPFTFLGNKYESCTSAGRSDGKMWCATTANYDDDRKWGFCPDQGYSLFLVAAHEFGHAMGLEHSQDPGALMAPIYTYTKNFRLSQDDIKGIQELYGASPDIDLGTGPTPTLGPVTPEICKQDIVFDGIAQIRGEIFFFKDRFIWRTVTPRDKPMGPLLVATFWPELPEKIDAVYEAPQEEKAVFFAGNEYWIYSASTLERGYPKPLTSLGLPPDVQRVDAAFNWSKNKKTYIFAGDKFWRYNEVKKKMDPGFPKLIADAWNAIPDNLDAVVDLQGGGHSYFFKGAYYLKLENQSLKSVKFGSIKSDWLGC
Sequence of Matrix metalloproteinase-9 (P14780 whole entry): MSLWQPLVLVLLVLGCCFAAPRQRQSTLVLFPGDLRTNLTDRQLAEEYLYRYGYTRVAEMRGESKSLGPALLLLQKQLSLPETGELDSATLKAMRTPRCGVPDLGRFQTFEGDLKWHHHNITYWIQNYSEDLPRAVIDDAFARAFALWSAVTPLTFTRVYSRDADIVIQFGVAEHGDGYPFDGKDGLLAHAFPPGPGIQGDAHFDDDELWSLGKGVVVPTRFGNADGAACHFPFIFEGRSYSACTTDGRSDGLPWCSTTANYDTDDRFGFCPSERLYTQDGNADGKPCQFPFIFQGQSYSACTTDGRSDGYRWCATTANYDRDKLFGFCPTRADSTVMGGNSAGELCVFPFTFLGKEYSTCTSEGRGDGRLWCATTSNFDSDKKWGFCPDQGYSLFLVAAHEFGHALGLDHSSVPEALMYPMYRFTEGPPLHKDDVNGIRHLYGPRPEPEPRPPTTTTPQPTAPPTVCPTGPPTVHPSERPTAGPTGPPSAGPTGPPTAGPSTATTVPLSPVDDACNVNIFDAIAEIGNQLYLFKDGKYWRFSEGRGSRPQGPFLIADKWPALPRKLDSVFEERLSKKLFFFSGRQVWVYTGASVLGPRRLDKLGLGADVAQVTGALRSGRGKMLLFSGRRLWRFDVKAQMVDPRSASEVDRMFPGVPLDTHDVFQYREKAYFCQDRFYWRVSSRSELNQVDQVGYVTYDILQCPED
Sequence of Neutrophil collagenase (P22894 whole entry): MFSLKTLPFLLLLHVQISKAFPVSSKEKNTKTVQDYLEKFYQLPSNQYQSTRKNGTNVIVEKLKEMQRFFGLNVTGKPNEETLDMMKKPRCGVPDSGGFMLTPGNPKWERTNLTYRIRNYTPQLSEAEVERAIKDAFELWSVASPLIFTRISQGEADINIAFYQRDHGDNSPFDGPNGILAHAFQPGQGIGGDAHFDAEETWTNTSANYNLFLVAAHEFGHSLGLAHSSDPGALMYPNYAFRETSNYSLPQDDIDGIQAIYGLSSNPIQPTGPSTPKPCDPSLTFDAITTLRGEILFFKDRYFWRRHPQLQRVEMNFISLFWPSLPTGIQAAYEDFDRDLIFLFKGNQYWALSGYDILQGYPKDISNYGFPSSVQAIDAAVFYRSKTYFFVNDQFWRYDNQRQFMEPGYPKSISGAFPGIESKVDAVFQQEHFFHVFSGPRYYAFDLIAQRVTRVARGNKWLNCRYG

Usually IC50 stands for the concentration that gives 50% inhibition. Regarding `CCCCCCCCC1(Cc2ccccc2)C(=O)NC(=O)NC1=O`, the IC50 is 22 nM in assay [1] (read-out: IC50), 157 nM at Neutrophil collagenase (read-out: IC50), 214 nM at Collagenase 3 (read-out: IC50) and 288 nM in assay [2] (read-out: IC50).
As for `CCCCCCCCCC1(Cc2ccccc2)C(=O)NC(=O)NC1=O`, the IC50 in assay [1] (read-out: IC50) turned out to be 5 nM; on Neutrophil collagenase (read-out: IC50), 96 nM; at Collagenase 3 (read-out: IC50), 180 nM; in assay [2] (read-out: IC50), 210 nM.
`CC(C)CCCCCCCC1(Cc2ccccc2)C(=O)NC(=O)NC1=O`: the IC50 entry (in assay [1]; on Neutrophil collagenase; on Collagenase 3; in assay [2]) was “Nd(Insoluble)” in each case.
Turning to `O=C1NC(=O)C(CCCCCCCC(F)(F)F)(Cc2ccccc2)C(=O)N1`, the 50% inhibitory concentration (IC50) turned out to be 52 nM in assay [1] (read-out: IC50), 229 nM on Neutrophil collagenase (read-out: IC50), 753 nM on Collagenase 3 (read-out: IC50) and 567 nM in assay [2] (read-out: IC50).
Regarding `CCCCCCCCC1(Cc2ccc(OC)cc2)C(=O)NC(=O)NC1=O`, the IC50 came to 3 nM in assay [1] (read-out: IC50), 73 nM on Neutrophil collagenase (read-out: IC50), 94 nM at Collagenase 3 (read-out: IC50) and 42 nM in assay [2] (read-out: IC50).
The matching figures for `CCCCCCCCCC1(Cc2ccc(OC)cc2)C(=O)NC(=O)NC1=O`: 93 nM, 84 nM, 83 nM and 94 nM.
The corresponding values for `COc1ccc(CC2(CCCCCCCC(C)C)C(=O)NC(=O)NC2=O)cc1` are 60 nM, 281 nM, 225 nM and 207 nM.
The matching figures for `COc1ccc(CC2(CCCCCCCC(F)(F)F)C(=O)NC(=O)NC2=O)cc1`: 62 nM, 187 nM, 177 nM and 209 nM.
Turning to `COc1ccc(CC2(CCCCCCC(F)CF)C(=O)NC(=O)NC2=O)cc1` (stereo not drawn), the IC50 in assay [1] (read-out: IC50) was determined as 47 nM; on Neutrophil collagenase (read-out: IC50), 165 nM; at Collagenase 3 (read-out: IC50) it was 17 nM; in assay [2] (read-out: IC50), 411 nM.
The corresponding values for `O=C1NC(=O)C(CCCCCCCC(F)CF)(Cc2ccccc2)C(=O)N1` (stereo not drawn) are 60 nM, 180 nM, 163 nM and 320 nM.
The matching figures for `O=C1NC(=O)C(CCCCCCC(F)CF)(Cc2ccccc2)C(=O)N1` (stereo not drawn): 123 nM, 125 nM, 127 nM and 253 nM.
The corresponding values for `COc1ccc(CC2(CCCCCCCC(F)CF)C(=O)NC(=O)NC2=O)cc1` (racemic) are 26 nM, 110 nM, 64 nM and 139 nM.
